From ChEMBL document CHEMBL2331444, “Design, development and evaluation of novel dual PPARδ/PPARγ agonists” (Bioorg Med Chem Lett, 2013)
Calls of active or inactive are those of the source.

Legend:
Assay type in all cases: cell-based
[1] = target: T1, Peroxisome proliferator-activated receptor delta (Mus musculus) (UniProt P35396); test: Agonist activity at PPARdelta in mouse 3T3L1 cells assessed as upregulation of PDK4 mRNA level at 10 uM after 6 days […] relative to control; conditions: 3T3-L1
T1 sequence (whole entry): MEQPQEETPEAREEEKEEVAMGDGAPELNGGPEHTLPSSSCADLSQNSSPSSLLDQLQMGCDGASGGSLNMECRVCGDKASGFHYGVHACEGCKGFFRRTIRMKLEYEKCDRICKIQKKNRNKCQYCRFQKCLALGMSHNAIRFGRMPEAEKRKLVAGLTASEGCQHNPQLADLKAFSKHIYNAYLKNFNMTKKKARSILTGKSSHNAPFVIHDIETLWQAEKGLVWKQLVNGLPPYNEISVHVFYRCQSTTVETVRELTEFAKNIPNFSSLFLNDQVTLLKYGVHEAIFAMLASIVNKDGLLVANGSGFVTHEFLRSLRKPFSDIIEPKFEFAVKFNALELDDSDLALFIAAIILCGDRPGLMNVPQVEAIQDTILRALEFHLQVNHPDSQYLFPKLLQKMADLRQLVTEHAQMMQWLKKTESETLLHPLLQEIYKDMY

[2] = target: T2, Peroxisome proliferator-activated receptor gamma (Mus musculus) (UniProt P37238); test: Agonist activity at PPARgamma in mouse 3T3L1 cells assessed as upregulation of ATGL mRNA level at 10 uM after 6 days […] relative to control; conditions: 3T3-L1
T2 sequence (whole entry): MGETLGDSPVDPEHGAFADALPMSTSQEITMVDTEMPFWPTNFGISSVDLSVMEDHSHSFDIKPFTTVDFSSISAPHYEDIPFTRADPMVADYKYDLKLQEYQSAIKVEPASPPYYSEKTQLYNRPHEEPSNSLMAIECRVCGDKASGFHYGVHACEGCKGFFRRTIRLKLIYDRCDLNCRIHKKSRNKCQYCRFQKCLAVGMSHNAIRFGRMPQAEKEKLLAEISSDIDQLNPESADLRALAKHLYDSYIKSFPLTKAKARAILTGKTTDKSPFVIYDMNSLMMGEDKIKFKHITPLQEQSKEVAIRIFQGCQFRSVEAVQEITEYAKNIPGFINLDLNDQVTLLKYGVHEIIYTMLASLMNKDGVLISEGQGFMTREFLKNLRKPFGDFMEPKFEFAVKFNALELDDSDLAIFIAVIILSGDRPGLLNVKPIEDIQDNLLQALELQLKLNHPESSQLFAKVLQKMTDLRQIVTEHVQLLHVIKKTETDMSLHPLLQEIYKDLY

[3] = target: T2, Peroxisome proliferator-activated receptor gamma (Mus musculus); test: Agonist activity at PPARgamma in mouse 3T3L1 cells assessed as upregulation of MCAD mRNA level at 10 uM after 6 days […] relative to control; conditions: 3T3-L1
[4] = target: T2, Peroxisome proliferator-activated receptor gamma (Mus musculus); test: Agonist activity at PPARgamma in mouse 3T3L1 cells assessed as upregulation of HSL mRNA level at 10 uM after 6 days […] relative to control; conditions: 3T3-L1
[5] = target: T2, Peroxisome proliferator-activated receptor gamma (Mus musculus); test: Agonist activity at PPARgamma in mouse 3T3L1 cells assessed as downregulation of CD36 mRNA level at 10 uM after 6 days […] relative to control; conditions: 3T3-L1
[6] = target: T2, Peroxisome proliferator-activated receptor gamma (Mus musculus); test: Agonist activity at PPARgamma in mouse 3T3L1 cells assessed as upregulation of ADPN mRNA level at 10 uM after 6 days […] relative to control; conditions: 3T3-L1
[7] = target: T2, Peroxisome proliferator-activated receptor gamma (Mus musculus); test: Agonist activity at PPARgamma in mouse 3T3L1 cells assessed as downregulation of FATP mRNA level at 10 uM after 6 days […] relative to control; conditions: 3T3-L1
[8] = target: T2, Peroxisome proliferator-activated receptor gamma (Mus musculus); test: Agonist activity at PPARgamma in mouse 3T3L1 cells assessed as downregulation of FABP mRNA level at 10 uM after 6 days […] relative to control; conditions: 3T3-L1
[9] = target: T2, Peroxisome proliferator-activated receptor gamma (Mus musculus); test: Agonist activity at PPARgamma in mouse 3T3L1 cells assessed as downregulation of DGAT mRNA level at 10 uM after 6 days […] relative to control; conditions: 3T3-L1
[10] = target: T3, Peroxisome proliferator-activated receptor gamma (Homo sapiens) (UniProt P37231); test: Transactivation of PPARgamma (unknown origin) expressed in HEK293 cells co-transfected with AP2-PPRE by luciferase reporter gene assay
T3 sequence (whole entry): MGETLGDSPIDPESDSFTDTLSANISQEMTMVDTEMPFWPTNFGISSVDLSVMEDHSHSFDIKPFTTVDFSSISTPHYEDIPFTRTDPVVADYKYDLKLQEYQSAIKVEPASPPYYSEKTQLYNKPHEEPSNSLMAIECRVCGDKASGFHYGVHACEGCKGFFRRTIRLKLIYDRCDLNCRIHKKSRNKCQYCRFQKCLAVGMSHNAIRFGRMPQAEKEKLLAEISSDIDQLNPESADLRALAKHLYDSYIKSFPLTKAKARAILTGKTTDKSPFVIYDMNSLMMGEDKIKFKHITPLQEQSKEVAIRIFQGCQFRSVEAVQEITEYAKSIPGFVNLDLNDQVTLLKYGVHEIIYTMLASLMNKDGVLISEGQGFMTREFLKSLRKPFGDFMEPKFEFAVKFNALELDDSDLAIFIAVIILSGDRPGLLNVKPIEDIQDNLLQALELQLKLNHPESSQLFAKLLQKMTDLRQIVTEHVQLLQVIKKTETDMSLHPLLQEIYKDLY
Procedure, shortened: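 PPRE reporter plasmid (AP2 promoter element) transiently co-transfected into HEK-293 cells with RXR, PPARγ and β-galactosidase vectors using Lipofectamine 2000. Cells were treated across a dose–response series, plotted on a log(μM) axis from about −2 to 2. Luciferase was read as relative light units on a luminometer and normalised to β-galactosidase activity measured with ONPG.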

Measured: Activity

Cc1ccc(CNCCCN(Cc2ccc(C(=O)O)cc2)Cc2cc(C(F)(F)F)cc(C(F)(F)F)c2)cc1
active: all assays above
